{"data": "Published values pooled from the literature", "read-out": "microbial growth", "note": "Each line is one published result; the experiments were not run side by side."}
{"Structure (SMILES)": "CC1(C)S[C@@H]2[C@H](NC(=O)[C@H](N)c3ccccc3)C(=O)N2[C@H]1C(=O)O", "organism": "Salmonella enterica", "test system": "F98, TYPHIMURIUM", "conditions": "20 h, pH 7", "MIC": "2 µg/mL"}
{"Structure (SMILES)": "C[C@@H](O)[C@H]1C(=O)N2C(C(=O)O)=C(S[C@@H]3CN[C@H](C(=O)N(C)C)C3)[C@H](C)[C@H]12", "organism": "Salmonella enterica", "test": "broth dilution", "test system": "TYPHIMURIUM", "conditions": "clinical isolate", "MIC": "≤ 0.5 µg/mL"}
{"Structure (SMILES)": "O=C(O)CN1C(=O)/C(=C/c2ccc(-c3ccc(N(c4ccccc4)c4ccccc4)cc3)c3ccccc23)SC1=S", "organism": "Bacillus cereus", "test": "broth dilution", "test system": "ATCC10876", "MIC": "1000 µg/mL"}
{"Structure (SMILES)": "CO/N=C(\\C(=O)N[C@@H]1C(=O)N2C(C(=O)O)=C(CSc3nc(=O)c(=O)[nH]n3C)CS[C@H]12)c1csc(N)n1", "organism": "Salmonella enterica", "test system": "F98, TYPHIMURIUM", "conditions": "20 h, pH 5.5", "MIC": "0.25 µg/mL"}
{"Structure (SMILES)": "COc1cc(-c2cc(=O)c3c(O)cc(O)cc3o2)ccc1O", "organism": "Helicobacter pylori", "test": "broth dilution", "MIC": "3.9 µg/mL"}
{"Structure (SMILES)": "O=C1NC(=S)S/C1=C\\c1ccc(-c2ccc(N(c3ccccc3)c3ccccc3)cc2)c2ccccc12", "organism": "Bacillus cereus", "test": "broth dilution", "test system": "ATCC10876", "MIC": "1000 µg/mL"}
{"Structure (SMILES)": "O=C(Nc1ncc([N+](=O)[O-])s1)C1CCCCC1", "organism": "Helicobacter pylori", "test": "broth dilution", "test system": "26695", "conditions": "27 h", "MIC": "1.2 µM"}
{"Structure (SMILES)": "O=C(O)CN1C(=O)/C(=C/c2ccc(-c3ccc(N(c4ccccc4)c4ccccc4)cc3)cc2)NC1=S", "organism": "Bacillus cereus", "test": "broth dilution", "test system": "ATCC10876", "MIC": "125 µg/mL"}
{"Structure (SMILES)": "O=C(Nc1ncc([N+](=O)[O-])s1)c1cccnc1", "organism": "Helicobacter pylori", "test": "broth dilution", "test system": "26695", "conditions": "27 h", "MIC": "4 µM"}
{"Structure (SMILES)": "Cc1cc(NS(=O)(=O)c2ccc(N)cc2)no1", "organism": "Salmonella enterica", "test system": "TYPHIMURIUM", "conditions": "20 h, pH 5.5", "MIC": "1020 µg/mL"}
{"Structure (SMILES)": "O=C1NC(=S)N/C1=C\\c1ccc(-c2ccc(N(c3ccccc3)c3ccccc3)cc2)c2ccccc12", "organism": "Bacillus cereus", "test": "broth dilution", "test system": "ATCC10876", "MIC": "> 1000 µg/mL"}
{"Structure (SMILES)": "Oc1ccc(-c2nc(-c3ccc(Oc4ccccc4)cc3)no2)cc1", "organism": "Bacillus cereus", "test": "broth dilution", "test system": "ATCC13061", "MIC": "2 µg/mL"}
